According to ChEMBL document CHEMBL2176910, “Identification of small molecule inhibitors of amyloid β-induced neuronal apoptosis acting through the imidazoline I(2) receptor” (J Med Chem, 2012):
Activity calls are given as the source filed them. No cut-off for these calls is given here.

Tests used:
Mus musculus = organism: Mus musculus; experiment: Inhibition of imidazole receptor 2 in mouse hippocampal neurons assessed as reduction in tPA-induced Erk1/2 activation at 30 uM pre-incubated for 4 hrs before tPA stimulation by ELISA; conditions: Hippocampus
Summary of the method: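 Primary mouse hippocampal neurons were stimulated with tPA (20 μg/mL, 1 h) with or without compound at 30 μM. Phospho-Erk1/2 was measured by ELISA with a phospho-specific antibody and normalized to total Erk1/2. Untreated cultures set the lower limit and tPA alone the upper limit.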

[1] = Inhibition of radioligand binding to N-methyl D-aspartate receptor phencyclidine binding site at 10 uM
Summary of the method: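 Radioligand binding panel. Values are average percentages of inhibition of specific binding, measured against potent standard ligands for each target.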

Hippocampal neuron [2] = experiment: (§1) Neuroprotective activity in mouse hippocampal neurons assessed as Abeta-induced neuronal apoptosis at 30 uM pre-incubated for 4 hrs before Abeta challenge for 72 hrs by TUNEL assay (reference value: 100%); type: functional; conditions: Hippocampus
Summary of the method: (§2)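 Aggregated Aβ (20 μM, 72 h) was applied to primary mouse hippocampal neurons with or without compound at 30 μM. Apoptosis was scored by TUNEL as the percentage of positive nuclei among total nuclei, referred to Aβ alone (100%). Medium-only cells were the negative control and DNase the positive control. n = 4, mean ± SEM, two-tailed Student's test.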

Hippocampal neuron [3] = experiment: Neuroprotective activity against Abeta-induced neuronal apoptosis in mouse hippocampal neurons assessed as reduction in DNA fragmentation at 30 uM pre-incubated for 4 hrs before Abeta challenge for 72 hrs by immunofluorescence microscopy; type: functional, tissue-based; conditions: Hippocampus
Summary of the method: (§3)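 Primary mouse hippocampal neurons were exposed to Aβ (20 μM, 72 h) alone or with compound. Double immunofluorescence microscopy was then run for DNA fragmentation (TUNEL, green) and total neuronal nuclei (NeuN, red), with merged images. DNase-treated cells served as positive control.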

[4] = as §1; type: functional, Hippocampus, Hippocampal neuron; summary of the method: as §2
Hippocampal neuron [5] = experiment: Neuroprotective activity against Abeta-induced neuronal apoptosis in mouse hippocampal neurons assessed as reduction in total neuronal nuclei level at 30 uM pre-incubated for 4 hrs before Abeta challenge for 72 hrs by immunofluorescence microscopy; type: functional, tissue-based; conditions: Hippocampus; summary of the method: as §3
Rattus norvegicus [6] = organism: Rattus norvegicus; experiment: Displacement of [3H]2-BFI from rat imidazole receptor 2 in rat whole brain at 10 uM in presence of 1 uM yohimbine
Rattus norvegicus [7] = organism: Rattus norvegicus; experiment: Displacement of [3H]idazoxan from rat cerebral cortex imidazole receptor 2 at 10 uM in presence of 1 uM yohimbine; type: tissue-based

SMILES	inhibition of tPA-induced Erk1/2 activation (active/inactive call) (Mus musculus)	inhibition [1]	Activity (Hippocampal neuron [2])	also measured
c1ccc(C2NCCc3ccccc32)cc1 (configuration not stated)	Active	69%	inactive	
c1csc(C2NCCc3ccccc32)c1 (configuration not stated)	Active		Active	
CN1CCCC2(CCCNC2)C1 (configuration not stated)	Active		inactive	
CN1CCn2cccc2C1c1ccccc1 (configuration not stated)	Active		Active	
CC12CC3CC(C)(C1)CC(N)(C3)C2 [MEMANTINE]	Active	92%		Activity (Hippocampal neuron [3]): Active; Activity [4]: 42.3%; Activity (Hippocampal neuron [5]): Active
C[C@]12N[C@H](Cc3ccccc31)c1ccccc12		98%		inhibition (Mus musculus): Active
c1ccc(-c2ncc3cc(-n4ccnc4)ccc3n2)cc1				inhibition (Rattus norvegicus [6]): 92%; inhibition (Rattus norvegicus [7]): 66%
CN1Cc2ccccc2C2CCc3ccccc3C21 (configuration not stated)	Active		inactive	
c1ccc(C2NCCc3sccc32)cc1 (configuration not stated)	Active		Active	
